Columns and labels:
WspR = WspR (Pseudomonas aeruginosa, UniProt Q9HXT9); assay: EnzChek pyrophosphate assay; format: biochemical
Procedure, shortened: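 C-terminally 6×His-tagged WspR is expressed in E. coli BL21(DE3) in LB with 100 μg ml−1 ampicillin at 37 °C, then induced at A600 1.0 with 1 mM IPTG at 18 °C for 12–16 h. Cells are sonicated and the protein is purified by IMAC (500 mM imidazole elution), then Superdex 200 SEC in 25 mM Tris-HCl pH 7.4, 100 mM NaCl, 1 mM DTT. Pyrophosphate released from GTP-to-c-di-GMP conversion is read by EnzChek.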

tDGC-R158A = tDGC-R158A (Thermotoga maritima, UniProt Q9X2A8, R158A); assay: EnzChek pyrophosphate assay; format: biochemical; conditions: substrate GTP
Procedure, shortened: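 C-terminally 6×His-tagged T. maritima tDGC-R158A is expressed in E. coli BL21(DE3) with kanamycin at 37 °C and induced at OD600 0.8 with 0.8 mM IPTG at 25 °C for 4 h. It is French-press lysed and purified on Ni-NTA with a 20–500 mM imidazole gradient in Tris-HCl pH 8.0. Pyrophosphate from GTP conversion is read by a high-throughput-adapted EnzChek assay, giving % inhibition versus untreated enzyme.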

Row | Compound | IC50 (WspR) [µM] | % Inhibition of tDGC-R158A (tDGC-R158A; 100 µM) [%] | % Inhibition of tDGC-R158A (tDGC-R158A; 200 µM) [%]
1 | CC(=O)c1c(O)c(C)c(O)c(Cc2c(O)c3c(c(C(=O)/C=C/c4ccccc4)c2O)OC(C)(C)C=C3)c1O [LP 1062, (E)-1-[6-[(3-acetyl-2,4,6-trihydroxy-5-methylphenyl)methyl]-5,7-dihydroxy-2,2-dimethyl-2H-1-benzopyran-8-yl]-3-phenyl-2-propen-1-one] | 73.1 | – | –
2 | Cc1cc2c(C(C)C)c(O)c(O)c(C=O)c2c(O)c1-c1c(C)cc2c(C(C)C)c(O)c(O)c(C=O)c2c1O [LP 3145, 1,1′,6,6′,7,7′-hexahydroxy-5,5′-diisopropyl-3,3′-dimethyl-2,2′-binaphthalene-8,8′-dicarbaldehyde] | 70.9 | – | –
3 | CCOc1ccc(/C=N/NC(=O)c2cc(O)c(O)c(O)c2)cc1CN1CC2CC(C1)c1cccc(=O)n1C2 (stereo not drawn) [LP 3134, N′-((1E)-{4-ethoxy-3-[(8-oxo-1,5,6,8-tetrahydro-2H-1,5-methanopyrido[1,2-a][1,5]diazocin-3(4H)-yl)methyl]phenyl}methylene)-3,4,5-trihydroxybenzohydrazide] | 44.9 | 72.1 | –
4 | CN(CCCn1c2c(c(=O)[nH]c1=O)CSCC2)S(=O)(=O)c1ccc(N)cc1 [LP 4010] | 102 | – | 20.5
